Activity calls are given as the source filed them. The calls are words filed in the database; no cut-off is given here.
Columns and labels:
[1] = Effect on LDH level in standard diet fed Wistar rat plasma at 20 mg/kg/day, ip administered for 4 weeks; type: toxicity, organism-based; settings: in vivo, 672 h
[2] = Effect on glyco-metabolic profile in standard diet fed Wistar rat assessed as effect on HDL cholesterol level in plasma at 20 mg/kg/day, ip administered for 4 weeks; type: toxicity, organism-based; settings: in vivo, 672 h
Procedure, shortened: (§1)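 Rats fed HFD or SD for 12 weeks, dosed 20 mg/kg/day i.p. in saline/2% DMSO/5% Cremophor-EL during the final 28 days. Serum obtained after sacrifice by centrifuging blood at 2000 x g, 10 min, 4 °C. Glucose read by glucometer; total, HDL and LDL cholesterol and triglycerides measured with commercial kits. n=6–7 per group.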

Rattus norvegicus [3] = experiment: (§2) Cardioprotective activity against ischemia/reperfusion-induced myocardial injury and high diet fed obese Wistar rat model assessed as decrease in LDH activity in coronary effluents at 20 mg/kg/day, ip administered for 4 weeks followed by excised heart exposed to global ischemia for 30 mins and reperfusion for 120 mins and measured during first 20 mins of reperfusion by spectrophotometric analysis; type: functional, organism-based
Procedure, shortened: (§3)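 HFD or SD rats, dosed 20 mg/kg/day i.p. for the final 28 days, anaesthetised with ethyl carbamate (2 g/kg i.p.). Hearts Langendorff-perfused with Krebs–Henseleit buffer (pH 7.4, 37 °C, 12 ml/min); 40 min stabilization, 30 min global no-flow ischemia, 120 min reperfusion. Coronary effluent collected on ice before ischemia and at 10, 20, 30 min reperfusion; LDH activity by McQueen method. n=6–7.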

Rattus norvegicus [4] = experiment: (§4) Cardioprotective activity against myocardial ischemia/reperfusion injury-induced contractile impairment and high fat diet fed obese Wistar rat model assessed as left ventricular end diastolic pressure at 20 mg/kg/day, ip administered for 4 weeks followed by excised heart exposed to global ischemia for 30 mins and reperfusion for 120 mins and measured at the end of reperfusion (reference value: 27 +/-1 mmHg); type: functional
[5] = Effect on glyco-metabolic profile in standard diet fed Wistar rat assessed as effect on LDL cholesterol level in plasma at 20 mg/kg/day, ip administered for 4 weeks; type: toxicity, organism-based; settings: in vivo, 672 h; procedure, shortened: as §1
[6] = Effect on developed LVP recovery in standard diet fed Wistar rat model at 20 mg/kg/day, ip administered for 4 weeks (reference value: 69 +/-4 mmHg); type: toxicity, organism-based; settings: in vivo, 672 h
Rattus norvegicus [7] = experiment: (§5) Inhibition of ischemia/reperfusion-induced inflammation in ischemia/reperfusion-induced myocardial injury and high fat diet fed obese Wistar rat model assessed as decrease in cardiac TNF-alpha level at 20 mg/kg/day, ip administered for 4 weeks followed by excised heart exposed to global ischemia for 30 mins and reperfusion for 120 mins by ELISA; type: functional, organism-based
Procedure, shortened: (§6)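 Male Wistar rats on standard or 60% kcal fat diet for 12 weeks; last 28 days i.p. 20 mg/kg/day in saline with 2% DMSO and 5% Cremophor-EL, or vehicle. Hearts perfused by Langendorff with KH buffer at 12 ml/min, 37°C, then 40 min stabilization, 30 min global no-flow ischemia and 120 min reperfusion. Cytokines measured in LV tissue; n=6–7 per group.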

[8] = Drug metabolism in human THP-1 cells assessed as half time for compound hydrolysis to 2-(5-(2-Chlorobenzyl)-2-oxo-1,3,4-oxadiazol-3(2H)-yl)acetic acid at 100 uM by RP-HPLC analysis; type: ADME, cell-based
Procedure, shortened: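 PMA-differentiated THP-1 cells lysed in RIPA buffer. Compound added to lysate at 100 μM final (from 10 mM DMSO stock) at 37 °C. Aliquots at intervals deproteinized with CH3CN/0.1% TFA and quantified by RP-HPLC against standards. Pseudo-first-order t1/2 from exponential decay fit; three experiments.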

Rattus norvegicus [9] = experiment: Antiinflammatory activity against high fat diet fed-induced metaflammation Wistar rat model assessed as reduction in HFD-induced metabolic alterations by measuring reduction in LDL cholesterol level in plasma at 20 mg/kg/day, ip administered for 4 weeks; type: functional, organism-based; procedure, shortened: as §1
Rattus norvegicus [10] = experiment: Antiinflammatory activity against high fat diet fed-induced metaflammation Wistar rat model assessed as reduction in HFD-induced anthropometric alterations by measuring reduction in cardiac somatic index at 20 mg/kg/day, ip administered for 4 weeks; type: functional, organism-based
Procedure, shortened: (§7)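 Male Wistar rats on high-fat diet (60% kcal fat) or standard diet for 12 weeks; 20 mg/kg/day i.p. or vehicle (saline, 2% DMSO, 5% Cremophor-EL) over the last 28 days. Body weight recorded weekly. After sacrifice, abdominal, epididymal, retroperitoneal and perirenal fat, liver and heart excised and weighed. Cardiac somatic index = heart weight/body weight ×100. n=6–7 per group.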

[11] = molecular target: NACHT, LRR and PYD domains-containing protein 3 (Homo sapiens, UniProt Q96P20); experiment: Inhibition of NLRP3-dependent pyroptosis in PMA-differentiated human THP-1 cells assessed as inhibition of LPS/MSU-induced cell death at 10 uM by LDH assay; type: cell-based
Sequence of NACHT, LRR and PYD domains-containing protein 3 (Q96P20 whole entry, the tested form may be a part): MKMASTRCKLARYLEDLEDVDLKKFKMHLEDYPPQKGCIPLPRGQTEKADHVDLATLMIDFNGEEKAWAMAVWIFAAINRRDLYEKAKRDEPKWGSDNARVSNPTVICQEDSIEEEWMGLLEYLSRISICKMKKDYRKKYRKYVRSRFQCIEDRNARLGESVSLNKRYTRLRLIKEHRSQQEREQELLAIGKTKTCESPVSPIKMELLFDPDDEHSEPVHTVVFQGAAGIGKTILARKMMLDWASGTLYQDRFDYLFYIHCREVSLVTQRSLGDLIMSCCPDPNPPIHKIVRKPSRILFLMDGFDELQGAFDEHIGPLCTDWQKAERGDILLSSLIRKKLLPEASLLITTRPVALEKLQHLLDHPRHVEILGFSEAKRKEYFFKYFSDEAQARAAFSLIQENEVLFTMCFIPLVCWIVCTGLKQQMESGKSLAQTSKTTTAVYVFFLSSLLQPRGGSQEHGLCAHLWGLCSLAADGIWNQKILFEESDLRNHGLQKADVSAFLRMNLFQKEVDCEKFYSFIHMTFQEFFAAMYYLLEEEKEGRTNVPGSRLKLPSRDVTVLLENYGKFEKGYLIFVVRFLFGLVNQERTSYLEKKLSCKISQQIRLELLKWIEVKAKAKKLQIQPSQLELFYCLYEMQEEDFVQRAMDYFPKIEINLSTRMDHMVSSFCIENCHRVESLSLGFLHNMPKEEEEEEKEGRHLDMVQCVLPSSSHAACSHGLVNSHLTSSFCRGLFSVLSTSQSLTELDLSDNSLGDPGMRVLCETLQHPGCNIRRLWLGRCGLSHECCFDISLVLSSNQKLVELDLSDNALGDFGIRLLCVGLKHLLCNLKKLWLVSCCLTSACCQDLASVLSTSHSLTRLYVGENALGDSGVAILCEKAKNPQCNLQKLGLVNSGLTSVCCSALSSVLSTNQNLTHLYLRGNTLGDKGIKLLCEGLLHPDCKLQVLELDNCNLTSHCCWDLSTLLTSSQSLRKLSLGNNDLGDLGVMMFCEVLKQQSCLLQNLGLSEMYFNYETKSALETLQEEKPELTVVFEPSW

Rattus norvegicus [12] = experiment: Cardioprotective activity against ischemia/reperfusion-induced myocardial injury and standard diet fed Wistar rat model assessed as infarct size at 20 mg/kg/day, ip administered for 4 weeks followed by excised heart exposed to global ischemia for 30 mins and reperfusion for 120 mins and measured at the end of reperfusion by nitroblue tetrazolium staining based analysis (Rvb ~ 62+/-2%); type: functional; settings: 672 h
Procedure, shortened: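 Hearts from HFD or SD rats (20 mg/kg/day i.p., last 28 days) Langendorff-perfused (KH buffer, 37 °C, 12 ml/min). After 40 min stabilization they underwent 30 min global ischemia and 120 min reperfusion. The LV was stained; unstained necrotic and stained viable tissue separated and weighed. Infarct size expressed as % of LV mass. n=6–7.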

Rattus norvegicus [13] = experiment: as §4, with “developed LVP recovery” for “left ventricular end diastolic pressure”, “32 +/-4” for “27 +/-1”; type: functional
Rattus norvegicus [14] = experiment: Inhibition of ischemia/reperfusion-induced oxidative stress in ischemia/reperfusion-induced myocardial injury and standard diet fed Wistar rat model assessed as increase in cardiac SOD activity at 20 mg/kg/day, ip administered for 4 weeks followed by excised heart exposed to global ischemia for 30 mins and reperfusion for 120 mins; type: functional, organism-based
Procedure, shortened: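 Same rat diet, dosing and ischemia/reperfusion protocol. LV homogenized in 50 mM Tris-HCl pH 8.2 with 1 mM DTPA and centrifuged at 20,000 x g for 20 min. Supernatant mixed with 0.2 mM pyrogallol, autoxidation followed at 420 nm for 3 min. Activity given as % pyrogallol autoxidation relative to sham; 1 U inhibits the rate by 50%.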

[15] = Effect on glyco-metabolic profile in standard diet fed Wistar rat assessed as effect on triglyceride level in plasma at 20 mg/kg/day, ip administered for 4 weeks; type: toxicity, organism-based; settings: in vivo, 672 h; procedure, shortened: as §1
Rattus norvegicus [16] = experiment: Antiinflammatory activity against high fat diet fed-induced metaflammation Wistar rat model assessed as reduction in HFD-induced anthropometric alterations by measuring reduction in liver weight at 20 mg/kg/day, ip administered for 4 weeks; type: functional, organism-based; procedure, shortened: as §7
Rattus norvegicus [17] = experiment: Antiinflammatory activity against high fat diet fed-induced metaflammation Wistar rat model assessed as reduction in HFD-induced metabolic alterations by measuring reduction in plasma glucose level at 20 mg/kg/day, ip administered for 4 weeks by glucometer analysis; type: functional, organism-based; procedure, shortened: as §1
Rattus norvegicus [18] = experiment: as §5, with “standard” for “high fat”, “fed” for “fed obese”; type: functional, organism-based; procedure, shortened: as §6
[19] = Stability of the compound in saline solution containing 2% DMSO and 5% Cremophor-EL measured at 25 degC for more than 7 days by RP-HPLC analysis; type: physicochemical; settings: buffer, 168 h; time 7 day
Procedure, shortened: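 A 2 mg/mL solution in saline with 2% DMSO and 5% Cremophor-EL was kept at 4 °C or 25 °C for 7 days and analysed daily by RP-HPLC at 226/254 nm.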

Rattus norvegicus [20] = experiment: as §2, with “and standard” for “and high”, “fed” for “fed obese”, “first 10” for “first 20”; type: functional, organism-based; procedure, shortened: as §3
Rattus norvegicus [21] = experiment: as §4, with “standard” for “high fat”, “fed” for “fed obese”, “21 +/-2” for “27 +/-1”; type: functional

half-life at 100 µM [8]: 1.08 h
Stability [19]: Stable
SMILES: CCOC(=O)Cn1nc(Cc2ccccc2Cl)oc1=O
Activity [1]: Non-Toxic
Activity [2]: Non-Toxic
Activity (Rattus norvegicus [3]): Active
Activity (Rattus norvegicus [4]): 18 mmHg
Activity [5]: Non-Toxic
Activity [6]: 65 mmHg
inhibition (Rattus norvegicus [7]): Active
Activity (Rattus norvegicus [9]): Active
Activity (Rattus norvegicus [10]): Active
inhibition [11]: 61.6%
infarct size in vivo at 20 mg/kg/day (Rattus norvegicus [12]): ~53%
Activity (Rattus norvegicus [13]): 65 mmHg
inhibition (Rattus norvegicus [14]): Active
Activity [15]: Non-Toxic
Activity (Rattus norvegicus [16]): Active
Activity (Rattus norvegicus [17]): Active
inhibition (Rattus norvegicus [18]): Active
Activity (Rattus norvegicus [20]): Active
Activity (Rattus norvegicus [21]): 13 mmHg

Reference: ChEMBL document CHEMBL5335784, “Discovery of a novel 1,3,4-oxadiazol-2-one-based NLRP3 inhibitor as a pharmacological agent to mitigate cardiac and metabolic complications in an experimental model of diet-induced metaflammation” (Eur J Med Chem, 2023)
